These results are taken from PMC5110367 (Nature chemical biology, 2016).

Positions count from the first letter of the chain named. pEC50: −log10 of the molar value. Where two headings read alike, the source gives them in different places.

The test system of assay [1] is PPRE luciferase activity. In words: PPRE-luciferase assay in Pparb-null astrocytes. It counts as cell-based, mouse. To be noted: for inhibition by GW9662 of ligand-mediated increase in PPRE-luciferase activity: Pparb-null astrocytes pre-treated with PPARγ-antagonist GW9662; for PPRE luciferase activity: Pparb-null astrocytes, 4 h. Summed up: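 Astrocytes were taken from mixed glial cultures of 7-day-old Pparb-null mouse pups and pretreated with the PPARγ antagonist GW9662. At 60–70% confluence they were transfected with tk-PPREx3-Luc reporter. After 24 h they were treated with graded concentrations of test compound for 4 h, then luciferase activity was read.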

The test system of assay [2] is PPRE-luciferase activity. Type of assay: cell-based, mouse.
Assay [3] addresses T1, PPARα (Mus musculus, UniProt P23204).
T1 sequence (P23204 1-468): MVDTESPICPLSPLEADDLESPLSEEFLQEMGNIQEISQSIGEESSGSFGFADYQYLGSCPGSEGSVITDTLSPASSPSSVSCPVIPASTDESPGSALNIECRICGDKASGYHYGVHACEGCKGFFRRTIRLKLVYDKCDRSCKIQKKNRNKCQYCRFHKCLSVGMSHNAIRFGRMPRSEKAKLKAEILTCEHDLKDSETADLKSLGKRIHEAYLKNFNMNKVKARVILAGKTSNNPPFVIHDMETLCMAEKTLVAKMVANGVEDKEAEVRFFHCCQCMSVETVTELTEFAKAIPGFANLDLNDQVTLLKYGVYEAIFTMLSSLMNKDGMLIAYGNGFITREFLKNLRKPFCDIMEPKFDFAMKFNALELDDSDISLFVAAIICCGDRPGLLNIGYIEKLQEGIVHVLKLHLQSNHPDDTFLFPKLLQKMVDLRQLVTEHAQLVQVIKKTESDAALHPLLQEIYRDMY
In words: PPRE-driven luciferase assay in primary astrocytes. It counts as cell-based. To be noted: cultured astrocytes, different concentrations, 4 h.

Assay [4] deals with Ppara-null hippocampal neurons. In words: AMPA-driven calcium influx in transduced Ppara-null hippocampal neurons. Type of assay: cell-based, mouse. As to conditions: 50 μM N20C present. The essentials:
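Primary hippocampal neurons came from pooled E18 Ppara-null fetal mice. Tissue was trypsinised 5 min at 37°C and plated on poly-D-lysine in neurobasal medium. AraC (10 μM) was added next day, and cells differentiated for 9–10 days. Neurons were lentivirally transduced with the indicated Ppara construct, then given the test compound. 50 μM N20C blocked NMDA-receptor calcium flow during AMPA stimulation. Mean of three independent experiments.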

The target in assay [5] is T2, PPARβ-LBD (Homo sapiens, UniProt Q03181).
T2 sequence (Q03181 211-439 limits assumed): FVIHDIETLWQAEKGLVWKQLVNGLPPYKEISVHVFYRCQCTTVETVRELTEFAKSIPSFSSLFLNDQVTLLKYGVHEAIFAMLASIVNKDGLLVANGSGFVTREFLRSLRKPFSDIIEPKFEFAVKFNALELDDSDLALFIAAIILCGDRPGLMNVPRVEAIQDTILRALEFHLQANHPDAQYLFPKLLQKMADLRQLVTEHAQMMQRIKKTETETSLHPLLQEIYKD
Description: GC-MS of hippocampal nuclear extracts after pull-down with GST-PPARβ-LBD. Type of assay: binding. As to conditions: mouse hippocampal nuclear extracts.

In assay [6] the target is T1, PPARα. Type of assay: binding. To be noted: lenti-FL-Ppara-transduced Ppara-null neurons; not with empty lenti-vector.
In assay [7] the target is T3, PPARα (Mus musculus, UniProt P23204, Y314D).
T3 sequence (P23204 1-468 Y314D): T1 sequence (P23204 1-468) with Y314D
Type of assay: binding. To be noted: lenti-GFP-Y314D-Ppara-transduced Ppara-null neurons.

The target in assay [8] is T4, Y314D/Y464D-Ppara (Mus musculus, UniProt P23204, Y314D/Y464D).
T4 sequence (P23204 1-468 Y314D/Y464D): T1 sequence (P23204 1-468) with Y314D, Y464D
It counts as cell-based. As to conditions: Ppara-null astrocytes transduced with lenti-Y314D/Y464D-Ppara, 4 h.

The target in assay [9] is T5, Y314D-Ppara (Mus musculus, UniProt P23204, Y314D).
T5 sequence (P23204 1-468 Y314D): T1 sequence (P23204 1-468) with Y314D
It counts as cell-based. As to conditions: Ppara-null astrocytes transduced with lenti-Y314D-Ppara, 4 h.

Assay [10] deals with T6, PPARα LBD (Homo sapiens, UniProt Q07869).
T6 sequence (Q07869 239-466 limits assumed): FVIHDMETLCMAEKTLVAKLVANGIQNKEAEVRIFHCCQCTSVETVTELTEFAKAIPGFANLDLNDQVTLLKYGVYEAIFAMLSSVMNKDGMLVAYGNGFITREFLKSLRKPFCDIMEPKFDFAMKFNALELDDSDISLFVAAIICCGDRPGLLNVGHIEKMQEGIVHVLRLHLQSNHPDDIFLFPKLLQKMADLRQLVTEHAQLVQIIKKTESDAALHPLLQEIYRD
Description: Lanthascreen TR-FRET PPAR-alpha coactivator assay. Type of assay: biochemical. In general terms: TR-FRET usually uses a lanthanide donor and a delayed reading to cut background.

Where [11] appears, read: Ppara-null hippocampal neurons transduced with lenti-Y314D/Y464D-Ppara.
Where [12] appears, read: Ppara-null hippocampal neurons transduced with lenti-Y464D-Ppara.
Setting [13] is: lenti-Y314D/Y464D-Ppara-transduced.

In the case of `CCCCCCCCC=CCCCCCCCC(N)=O` [OCT, 9-octadecenamide], the “inhibition by GW9662 of ligand-mediated increase in PPRE-luciferase activity” value in assay [1] was “remained unable to inhibit”. Moreover, the PPRE luciferase activity result in assay [1] is reported as “markedly increased PPRE luciferase activity”. For the same molecule, the PPRE-luciferase activity entry is on record as “completely abrogated the PPRE-luciferase activity” in [2] (setting [11]); “completely abrogated the PPRE-luciferase activity” in assay [2] (setting [12]); “increased the PPRE-luciferase activity in a dose-dependent manner” in assay [3]; “unable to stimulate PPRE-luciferase activity” in [8]; “partial induction of PPRE-luciferase activity” in assay [9]. Further, the AMPA-mediated calcium influx entry in [4] (lenti-FL-Ppara-transduced) was “stimulated AMPA-mediated calcium influx”; in assay [4] (lenti-Y314D-Ppara-transduced), “only able to partially restore”; in assay [4] (setting [13]), “remained unable to increase AMPA mediated calcium influx”; in assay [4] (lenti-Y464D-Ppara-transduced), “remained unable to increase AMPA mediated calcium influx”. In addition, the “GC-MS peak after pull-down with PPARβ-LBD” value in assay [5] was “did not exhibit any peak”. Besides, the “binding to de novo-synthesized PPARα (immunoprecipitation, GC-MS)” value in assay [6] is recorded as “found to be bound to de novo-synthesized PPARα”. Moreover, the “ligand detected by GC-MS in nuclear extract” value in assay [7] is “low amount”. This molecule also gave a pEC50 in assay [10] of 5.32.
Consider `CCCCCCCCCCCCCCCC(N)=O` [HEX, hexadecanamide], for which the “inhibition by GW9662 of ligand-mediated increase in PPRE-luciferase activity” value in assay [1] is “remained unable to inhibit”. For the same molecule, in [1], the PPRE luciferase activity entry was “markedly increased PPRE luciferase activity”. Further, the PPRE-luciferase activity result in assay [2] (setting [11]) was “completely abrogated the PPRE-luciferase activity”; in [2] (setting [12]), “completely abrogated the PPRE-luciferase activity”; in assay [3] it was “increased the PPRE-luciferase activity in a dose-dependent manner”; in [8] it was “unable to stimulate PPRE-luciferase activity”; in assay [9], “partial induction of PPRE-luciferase activity”. Besides, the AMPA-mediated calcium influx entry in [4] (lenti-FL-Ppara-transduced) is “stimulated AMPA-mediated calcium influx”; in assay [4] (lenti-Y314D-Ppara-transduced), “only able to partially restore”; in [4] (setting [13]), “remained unable to increase AMPA mediated calcium influx”; in assay [4] (lenti-Y464D-Ppara-transduced) it was “remained unable to increase AMPA mediated calcium influx”. In assay [5], the “GC-MS peak after pull-down with PPARβ-LBD” value is recorded as “did not exhibit any peak”. Moreover, the “binding to de novo-synthesized PPARα (immunoprecipitation, GC-MS)” value in assay [6] was “found to be bound to de novo-synthesized PPARα”. For the same molecule, the “ligand detected by GC-MS in nuclear extract” value in assay [7] is reported as “low amount”. In [10], the pEC50 was 5.28.

One may read the pEC50 as −log10 of the EC50, conventionally taken in molar units. The low end stands for a large EC50, the high end for a small EC50.
